Experimental data as given in ChEMBL document CHEMBL5344432, “Identification of a Dual Autophagy and REV-ERB Inhibitor with in Vivo Anticancer Efficacy” (J Med Chem, 2024).
Converted amounts (≈) assume the structure as drawn.

How the values were obtained:
[1] = Metabolic stability in human liver microsomes assessed as parent compound remaining preincubated for 15 mins followed by NADPH addition and measured after 1 hr by LC-MS/MS analysis; type: ADME, Microsome; settings: time 75 min, read-out: Stability
In short: (§1)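 Microsomal stability assessed in mouse, human, rat or dog liver microsomes with NADPH cofactor. Half-life and percent parent remaining at 60 and 120 min reported. Mean of at least two independent experiments, each in two technical replicates.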

[2] = Metabolic stability in mouse liver microsomes assessed as half life preincubated for 15 mins followed by NADPH addition and measured after 1 to 2 hrs by LC-MS/MS analysis; type: ADME, Microsome; settings: time 75-135 min; for half-life: liver microsomes; for t1/2: microsomes; in short: as §1
[3] = Metabolic stability in human liver microsomes assessed as half life preincubated for 15 mins followed by NADPH addition and measured after 1 to 2 hrs by LC-MS/MS analysis; type: ADME, Microsome; settings: time 75-135 min; for half-life: liver microsomes; in short: as §1
[4] = Metabolic stability in mouse liver microsomes assessed as parent compound remaining preincubated for 15 mins followed by NADPH addition and measured after 1 hr by LC-MS/MS analysis; type: ADME, Microsome; settings: time 75 min, read-out: Stability; in short: as §1
[5] = Metabolic stability in mouse liver microsomes assessed as half-life preincubated for 15 mins followed by UDPGA addition and measured after 2 hrs by LC-MS/MS analysis
[6] = Metabolic stability in human liver microsomes assessed as percent compound remaining preincubated for 15 mins followed by UDPGA addition and measured after 2 hrs by LC-MS/MS analysis
[7] = Cytotoxicity against HMECs; type: toxicity, cell-based, HMEC; settings: human, HMEC cells
In short: (§2)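 BT-474 breast cancer cells and nontumorigenic HMECs treated 48 h with concentrations up to 30 μM. CC50 derived from concentration–response viability plots. Values >30 μM assigned when viability fell by less than 50% of vehicle at 30 μM. Mean ± SEM, n ≥ 3.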

[8] = Metabolic stability in mouse liver microsomes assessed as half life preincubated for 15 mins followed by UDPGA addition and measured after 2 hrs by LC-MS/MS analysis; type: ADME, Microsome; settings: time 135 min
In short: (§3)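 Mouse and human liver microsomes incubated with UDPGA cofactor. Half-life and percent parent remaining at 120 min reported. Mean of at least two independent experiments, each in two technical replicates.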

[9] = Metabolic stability in human liver microsomes assessed as parent compound remaining preincubated for 15 mins followed by NADPH addition and measured after 2 hrs by LC-MS/MS analysis; type: ADME, Microsome; settings: time 135 min, read-out: Stability; in short: as §1
[10] = tested on: BT-474; test: Cytotoxicity against human BT-474 cells; type: functional; in short: as §2
[11] = Metabolic stability in mouse liver microsomes assessed as parent compound remaining preincubated for 15 mins followed by NADPH addition and measured after 2 hrs by LC-MS/MS analysis; type: ADME, Microsome; settings: time 135 min, read-out: Stability; in short: as §1
[12] = Metabolic stability in human liver microsomes assessed as parent compound remaining preincubated for 15 mins followed by UDPGA addition and measured after 2 hrs by LC-MS/MS analysis; type: ADME, Microsome; settings: time 135 min, read-out: Stability; in short: as §3
[13] = Aqueous kinetic solubility of the compound in PBS at pH 7.4 at 250 uM incubated for 24 hrs by UPLC/MS analysis; type: physicochemical; settings: read-out: Kinetic_solubility
In short: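 Kinetic solubility measured in phosphate-buffered saline, pH 7.4. Mean of at least two independent experiments, each run in two technical replicates.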

SMILES	remaining at 1 h [1]	half-life [2]	half-life [3]	remaining at 1 h [4]	t1/2 at 2 h [5]	percent compound remaining at 2 h [6]	CC50 [7]	half-life [8]	remaining at 2 h [9]	CC50 [10]	remaining at 2 h [11]	remaining at 2 h [12]	solubility kinetic at 24 h, 250 µM [13]	t1/2 [2]	t1/2 ([3]; microsomes)
Fc1ccc(C2(NCc3cccc(CC4CCNCC4)c3)CCCC2)cc1	80%	> 2 h	> 2 h	85%	> 2 h	95%	> 30 µM	> 2 h	62%	2.74 µM	71%	95%	248 µM (≈ 90.9 µg/mL)		
CN1CCC(Cc2cccc(CNC3(c4ccc(F)cc4F)CCCC3)c2)CC1		< 0.5 h		19%			> 30 µM			7.83 µM	5%		209 µM (≈ 83.3 µg/mL)		
CN1CCC(Cc2cccc(CNC3(c4ccc(F)cc4)CCCC3)c2)C(F)(F)C1 (racemic)		< 0.0833 h					> 30 µM			21.9 µM			41 µM (≈ 17.1 µg/mL)		
CN1CCC(Cc2cc(CNC3(c4ccc(F)cc4)CCCC3)ccc2F)CC1	84%		> 2 h	60%	> 2 h	95%	> 30 µM	> 2 h	71%	5.89 µM	39%	95%	> 250 µM	1.52 h	
CN1CCC(Cc2ccc(F)c(CNC3(c4ccc(F)cc4)CCCC3)c2)CC1	75%		> 2 h	68%	> 2 h	95%	> 30 µM	> 2 h	53%	5.45 µM	46%	95%	246 µM (≈ 98 µg/mL)	1.78 h	
CN1CCC(Cc2cc(CNC3(c4ccc(F)cc4)CCCC3)ccc2O)CC1	83%		> 2 h	61%	> 2 h	95%	> 30 µM	> 2 h	63%	5.1 µM	43%	95%	> 250 µM	1.45 h	
CN1CCC(Cc2cccc(CNC3(c4ccc(F)cc4)CCCC3)c2)CC1(C)C (racemic)		> 1 h		58%			> 30 µM			6.46 µM			239 µM (≈ 97.7 µg/mL)		
CN1CCC(Cc2ccc(O)c(CNC3(c4ccc(F)cc4)CCCC3)c2)CC1	74%		> 2 h		> 2 h	95%	> 30 µM	> 2 h	54%	7.03 µM		95%	246 µM (≈ 97.6 µg/mL)	1.37 h	
CN1CCC(Cc2cccc(CNC3(c4ccc(F)c(F)c4)CCCC3)c2)CC1	75%		> 2 h	56%	> 2 h		> 30 µM	> 2 h	53%	5.1 µM	31%	> 95%	245 µM (≈ 97.6 µg/mL)	1.17 h	
CN1CCC(Cc2cc(CNC3(c4ccc(F)c(F)c4)CCCC3)ccc2F)CC1	77%		> 2 h	48%			> 30 µM		56%	3.52 µM	21%		231 µM (≈ 96.2 µg/mL)	0.967 h	
CN1CC(Cc2cccc(CNC3(c4ccc(F)cc4)CCCC3)c2)C1		> 1 h		63%			> 30 µM			13.4 µM			> 250 µM		
COc1cc(C2(NCc3cccc(CC4CCN(C)CC4)c3)CCCC2)ccc1F	80%		> 2 h	62%	> 2 h		> 30 µM	> 2 h	55%	3.65 µM	40%	> 95%	219 µM (≈ 89.9 µg/mL)	1.52 h	
COc1cc(F)ccc1C1(NCc2ccc(F)c(CC3CCN(C)CC3)c2)CCCC1	75%		> 2 h	55%	> 2 h		> 30 µM	> 2 h	58%	6.88 µM	31%	95%	> 250 µM	1.15 h	
CN1CCC(Cc2cccc(CNC3(c4ccc(F)cc4O)CCCC3)c2)CC1				34%	> 2 h		> 30 µM	> 2 h		> 30 µM	13%	> 95%	27 µM (≈ 10.7 µg/mL)	0.7 h	
COc1cc(F)ccc1C1(NCc2cccc(CC3CCN(C)CC3)c2)CCCC1	70%			64%	> 2 h		> 30 µM	> 2 h	50%	6.99 µM	42%	> 95%	247 µM (≈ 101 µg/mL)	1.63 h	1.53 h
